The source made the active and inactive calls. The rule behind the calls is not given here.
Assays:
Cholinesterase [1] = target: T1, Cholinesterase (Equus caballus, UniProt P81908); test: Inhibition of equine serum butyrylcholinesterase using […] as substrate preincubated for 30 mins followed by substrate addition measured after 2.5 mins by Ellman's spectrophotometric method
Method in brief: (§1)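 Ellman assay at 25 °C in phosphate buffer pH 8.0. Enzyme (AChE from human erythrocytes, BChE from equine or human serum; 2.5 units/mL stock with 2 mg/mL BSA) and DTNB (0.3 mM in assay) preincubated with compound from ethanol stocks (1 nM−1 mM in assay). Ethanol control, triplicates, IC50 from activity vs log concentration.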

Acetylcholinesterase [2] = target: T2, Acetylcholinesterase (Homo sapiens, UniProt P22303); test: Inhibition of human acetylcholinesterase using […] as substrate at 100 uM preincubated for 4.5 mins followed by substrate addition measured after 2.5 mins by Ellman's spectrophotometric method
[3] = target: Cholinesterase (Equus caballus) (UniProt P81908); test: (§2) Pseudo-irreversible inhibition of equine serum butyrylcholinesterase assessed as apparent affinity between enzyme and inhibitor at equilibrium state using p-nitrophenyl butyrate as substrate preincubated for 5 to 40 mins followed by substrate addition by double reciprocal plot analysis
[4] = target: Cholinesterase (Equus caballus) (UniProt P81908); test: Pseudo-irreversible inhibition of equine serum butyrylcholinesterase assessed as carbamoylation rate of inhibitor from reversible enzyme inhibitor complex to carbamoylated enzyme using p-nitrophenyl butyrate as substrate preincubated for 5 to 40 mins followed by substrate addition by double reciprocal plot analysis
[5] = target: Cholinesterase (Equus caballus) (UniProt P81908); test: as §2, with “assessed as ratio of carbamoylation rate of inhibitor to apparent affinity” for “assessed as apparent affinity”
Cholinesterase [6] = target: T1, Cholinesterase; test: Inhibition of equine serum butyrylcholinesterase using […] as substrate preincubated for 4.5 mins followed by substrate addition measured after 2.5 mins by Ellman's spectrophotometric method
Method in brief: as §1, with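 “assay). Acetyl- or butyrylthiocholine added (452 μM in assay), absorbance at 412 nm after 2.5 min.” for “assay).”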

Acetylcholinesterase [7] = target: T2, Acetylcholinesterase; test: Inhibition of human acetylcholinesterase using […] as substrate at 500 uM preincubated for 4.5 mins followed by substrate addition measured after 2.5 mins by Ellman's spectrophotometric method
[8] = Antioxidant activity assessed as trolox equivalents of AAPH radical scavenging activity preincubated for 15 mins followed by AAPH addition measured every 60 secs for 90 mins by ORAC assay; type: physicochemical; settings: 1.5 h
Method in brief: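 ORAC-FL: compound (1−5 μM) with fluorescein (300 nM final) in 75 mM phosphate buffer pH 7.4, 15 min at 37 °C, then AAPH (12 mM final). Fluorescence read every 60 s for 90 min (ex 485/em 535 nm). […] Samples in quadruplicate, ≥4 independent runs.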

[9] = Neurotoxicity against mouse HT22 cells assessed as cell viability up to 10 uM after 24 hrs by MTT assay; type: toxicity, cell-based, HT-22; settings: read-out: Activity
Method in brief: (§3)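 Murine hippocampal HT-22 cells in high-glucose DMEM with 10% heat-inactivated FCS, 37 °C, 5% CO2. […] MTT 3 h, SDS lysis, absorbance at 560 nm, viability as % of untreated cells.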

HT-22 [10] = test: Neuroprotective activity against glutamate-induced oxycytotic cell death in mouse HT22 cells assessed as cell viability at 5 to 25 uM after 24 hrs by MTT assay; type: functional, cell-based; method in brief: as §3
Acetylcholinesterase [11] = target: T2, Acetylcholinesterase; test: Inhibition of human acetylcholinesterase using […] as substrate preincubated for 4.5 mins followed by substrate addition measured after 2.5 mins by Ellman's spectrophotometric method
Method in brief: as §1, with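 “assay). Acetyl- or butyrylthiocholine added (452 μM in assay), absorbance at 412 nm after 2.5 min.” for “assay).”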

[12] = Neurotoxicity against mouse HT22 cells assessed as cell viability at 1 and 5 uM after 24 hrs by MTT assay; type: toxicity, cell-based; settings: ht-22, 24 h
Method in brief: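 HT-22 murine hippocampal cells grown in high-glucose DMEM plus 10% heat-inactivated FCS at 37 °C, 5% CO2. After 24 h culture in plates, treated 24 h with compound (DMSO ≤0.1% final) without glutamate. Viability read by MTT (3 h), SDS lysis buffer pH 4.1, absorbance at 560 nm, given as percent of untreated control.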

HT-22 [13] = test: Neuroprotective activity against glutamate-induced oxycytotic cell death in mouse HT22 cells assessed as cell viability at 5 uM after 24 hrs by MTT assay; type: functional, cell-based
Method in brief: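 Murine hippocampal HT-22 cells in high-glucose DMEM with 10% heat-inactivated FCS, 37 °C, 5% CO2. […] MTT (4 mg/mL in PBS, diluted 1:10 in medium) for 3 h, lysis in 10% SDS pH 4.1, absorbance 560 nm; viability as % of untreated cells.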

Acetylcholinesterase [14] = target: T2, Acetylcholinesterase; test: Inhibition of human acetylcholinesterase using […] as substrate at 10 uM preincubated for 4.5 mins followed by substrate addition measured after 2.5 mins by Ellman's spectrophotometric method
HT-22 [15] = test: Neuroprotective activity against glutamate-induced oxycytotic cell death in mouse HT22 cells assessed as cell viability at 25 uM after 24 hrs by MTT assay; type: functional, cell-based
Method in brief: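 Murine hippocampal HT-22 cells in high-glucose DMEM with 10% heat-inactivated FCS, 37 °C, 5% CO2. MTT (4 mg/mL in PBS, diluted 1:10 in medium) for 3 h, lysis in 10% SDS pH 4.1, absorbance 560 nm; viability as % of untreated cells.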

[16] = target: Cholinesterase (Equus caballus) (UniProt P81908); test: Pseudo-irreversible inhibition of equine serum butyrylcholinesterase assessed as decarbamoylation rate using […] as substrate preincubated for 1 hr followed by 1000 fold dilution
Method in brief: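 Enzyme incubated 1 h with inhibitor at a fully inhibiting concentration, then diluted 1:1000 in assay buffer. Activity measured by Ellman assay at various times after dilution, with uninhibited enzyme treated the same way as control. First-order fit of activity recovery gives k4.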

T1 sequence (P81908 whole entry): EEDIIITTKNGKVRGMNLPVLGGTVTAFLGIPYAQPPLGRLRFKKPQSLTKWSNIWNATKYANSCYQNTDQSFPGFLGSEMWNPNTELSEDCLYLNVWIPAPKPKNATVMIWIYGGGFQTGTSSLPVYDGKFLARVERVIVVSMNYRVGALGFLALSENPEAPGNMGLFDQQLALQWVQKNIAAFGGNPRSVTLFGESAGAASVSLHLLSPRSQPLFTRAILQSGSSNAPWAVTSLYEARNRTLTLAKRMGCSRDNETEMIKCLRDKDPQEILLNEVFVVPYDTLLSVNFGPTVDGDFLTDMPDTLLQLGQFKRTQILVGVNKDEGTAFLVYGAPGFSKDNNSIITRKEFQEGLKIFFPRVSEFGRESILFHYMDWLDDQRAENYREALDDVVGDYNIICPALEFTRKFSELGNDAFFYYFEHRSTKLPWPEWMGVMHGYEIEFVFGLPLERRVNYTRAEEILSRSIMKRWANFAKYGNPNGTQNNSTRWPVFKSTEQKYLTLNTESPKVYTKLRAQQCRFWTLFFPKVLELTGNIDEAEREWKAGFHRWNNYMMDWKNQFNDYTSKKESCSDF
Cholinesterase (Equus caballus), sequence (P81908 whole entry): as above
T2 sequence (P22303 whole entry): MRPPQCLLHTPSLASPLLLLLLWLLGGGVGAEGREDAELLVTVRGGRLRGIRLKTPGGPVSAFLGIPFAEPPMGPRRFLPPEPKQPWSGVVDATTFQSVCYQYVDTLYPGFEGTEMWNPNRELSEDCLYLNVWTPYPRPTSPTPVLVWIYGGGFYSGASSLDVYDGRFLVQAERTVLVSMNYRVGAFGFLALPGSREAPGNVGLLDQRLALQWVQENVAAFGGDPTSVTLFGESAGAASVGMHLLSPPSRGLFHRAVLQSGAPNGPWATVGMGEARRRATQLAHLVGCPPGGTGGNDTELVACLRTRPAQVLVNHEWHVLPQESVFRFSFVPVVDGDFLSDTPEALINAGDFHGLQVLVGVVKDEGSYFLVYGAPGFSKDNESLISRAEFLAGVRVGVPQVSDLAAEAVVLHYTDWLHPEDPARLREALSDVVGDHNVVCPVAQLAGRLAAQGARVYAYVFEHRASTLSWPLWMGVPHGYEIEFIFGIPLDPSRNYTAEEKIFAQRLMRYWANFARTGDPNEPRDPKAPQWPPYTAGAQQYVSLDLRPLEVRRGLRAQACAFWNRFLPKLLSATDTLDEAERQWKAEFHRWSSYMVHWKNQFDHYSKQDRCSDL

SMILES | IC50 (Cholinesterase [1]) [µM] | inhibition (Acetylcholinesterase [2]) [%] | IC50 (Cholinesterase [6]) [µM] | IC50 (Acetylcholinesterase [11]) [µM] | other results
CCCCCCCNC(=O)Oc1ccc2c(c1)CN(C)C(c1cccc(C)c1)N2C (stereo not given) | 0.199 | 27 | – | – | –
CCCCCCCNC(=O)Oc1ccc2nc(-c3ccccc3)ncc2c1 | 1.8 | 22 | – | – | K [3]: 1060 nM; K [4]: 0.14 min⁻¹; Ratio [5]: 0.13 µM⁻¹ min⁻¹
CCCCCCCNC(=O)Oc1ccc2c(c1)CN(C)C(c1cccc(Cl)c1)N2C (stereo not given) | 0.096 | 39 | – | – | K [3]: 227 nM; K [4]: 0.16 min⁻¹; Ratio [5]: 0.7 µM⁻¹ min⁻¹
Oc1ccc2nc(-c3ccccc3)ncc2c1 | – | – | 98.1 | – | inhibition (Acetylcholinesterase [7]): 20%
CCCCCCCNC(=O)Oc1ccc2c(c1)CN(C)C(c1ccc(OC)cc1)N2C (stereo not given) | 0.875 | 14 | – | – | K [3]: 1200 nM; K [4]: 0.24 min⁻¹; Ratio [5]: 0.2 µM⁻¹ min⁻¹; Activity [8]: 0.5 equiv; viability at 24 h [9]: > 80%; Activity (HT-22 [10]): Active
CN1Cc2cc(O)ccc2N(C)C1c1cccs1 (stereo not given) | – | – | 63.2 | 226 | Activity [8]: 3.4 equiv; Activity [12]: Non-toxic; Activity (HT-22 [13]): Active
CCCCCCCNC(=O)Oc1ccc2c(c1)CN(C)C(c1ccsc1)N2C (stereo not given) | 0.022 | 13 | – | – | –
CCCCCCCNC(=O)Oc1ccc2c(c1)CN(C)C(c1ccccc1OC)N2C (stereo not given) | 0.238 | – | – | – | inhibition (Acetylcholinesterase [14]): 47%
CCCCCCCNC(=O)Oc1ccc2c(c1)CN(C)C(c1ccccc1C)N2C (stereo not given) | 0.251 | – | – | – | inhibition (Acetylcholinesterase [14]): 18%
CN1Cc2cc(O)ccc2N(C)C1c1cc[nH]c1 (stereo not given) | – | – | 15.3 | 116 | –
CN1Cc2cc(O)ccc2N(C)C1c1ccccc1Cl (stereo not given) | – | – | 56 | – | inhibition (Acetylcholinesterase [7]): 60%
CCCCCCCNC(=O)Oc1ccc2c(c1)CN(C)C(c1ccoc1)N2C (stereo not given) | 0.083 | 12 | – | – | –
CN1Cc2cc(O)ccc2N(C)C1c1cccc2ccccc12 (stereo not given) | – | – | 2.8 | 342 | –
COc1ccc(C2N(C)Cc3cc(O)ccc3N2C)cc1 (stereo not given) | – | – | 39.5 | 104 | Activity [8]: 3.7 equiv; Activity [12]: Non-toxic; Activity (HT-22 [13]): Active; Activity (HT-22 [15]): inactive
CNC(=O)Oc1ccc2c(c1)[C@]1(C)CCN(C)[C@@H]1N2C | – | – | – | – | K [3]: 280 nM; K [4]: 0.3 min⁻¹; K [16]: 0.25 h⁻¹
CCCN1Cc2cc(O)ccc2N(C)C1c1ccccc1 (stereo not given) | – | – | 22.8 | 279 | –
CN1Cc2cc(O)ccc2N(C)C1c1ccc(C(F)(F)F)cc1 (stereo not given) | – | – | 64.6 | – | –
CCCCCCCNC(=O)Oc1ccc2c(c1)CN(CCC)C(c1ccccc1)N2C (stereo not given) | 0.04 | 46 | – | – | –
CN1Cc2cc(O)ccc2N(C)C1c1cccnc1 (stereo not given) | – | – | 70.7 | – | inhibition (Acetylcholinesterase [7]): 61%
CCCCCCCNC(=O)Oc1ccc2c(c1)CN(C)C(c1cccc(OC)c1)N2C (stereo not given) | 0.208 | 10 | – | – | K [3]: 622 nM; K [4]: 0.18 min⁻¹; Ratio [5]: 0.29 µM⁻¹ min⁻¹
Cc1ccccc1C1N(C)Cc2cc(O)ccc2N1C (stereo not given) | – | – | 92.4 | 143 | –
CC(C)N1Cc2cc(O)ccc2N(C)C1c1ccccc1 (stereo not given) | – | – | 55.8 | 253 | –
CN1Cc2cc(O)ccc2N(C)C1c1cccc(Cl)c1 (stereo not given) | – | – | 2.1 | 242 | –
COc1ccccc1C1N(C)Cc2cc(O)ccc2N1C (stereo not given) | – | – | 9.9 | 193 | –

Reference: ChEMBL document CHEMBL3785077 (J Med Chem, 2016)
